ChEMBL document CHEMBL3867462, “Synthesis and in vitro antikinetoplastid activity of polyamine-hydroxybenzotriazole conjugates” (Bioorg Med Chem, 2017)

Tests used:
[1] = Selectivity index, ratio of CC50 for mouse RAW 264.7 cells to IC50 for Leishmania donovani LV9 intramacrophage amastigotes infected in mouse RAW 264.7 cells; type: functional
Method in brief: (§1)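 Selectivity index is the CC50 on RAW 264.7 cells divided by the IC50 on the parasite.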

[2] = Cytotoxicity against mouse RAW264.7 cells assessed as cell growth inhibition after 72 hrs by Alamar blue dye-based assay; type: toxicity
Method in brief: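 RAW 264.7 cells in DMEM with 10% heat-inactivated FBS were seeded at 5×10³ cells/well and incubated 24 h at 37 °C, 5% CO2. The medium was then replaced with fresh DMEM containing compound.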

[3] = Selectivity index, ratio of CC50 for mouse RAW 264.7 cells to IC50 for Trypanosoma brucei gambiense FeoITMAP/1893 trypomastigotes; type: functional; method in brief: as §1
[4] = system: Trypanosoma brucei gambiense; test: Antitrypanosomal against bloostream forms of Trypanosoma brucei gambiense FeoITMAP/1893 trypomastigotes after 72 hrs in the dark by resazurin assay; type: functional; settings: FeoITMAP/1893, 72 h
Method in brief: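 Bloodstream trypanosomes were seeded at 4×10⁴/mL with compound dilutions in supplemented medium containing NaHCO3, hypoxanthine, bathocuproine, thymidine and 2-mercaptoethanol. Incubation was 72 h.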

Leishmania donovani [5] = test: Antileishmanial against of Leishmania donovani LV9 axenic amastigotes after 72 hrs by SYBR1 green-based qPCR analysis; type: functional; settings: LV9, 72 h
Method in brief: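 Axenic amastigotes were grown at 37 °C under 5% CO2, in medium at pH 5.5 containing glucose, glutamine, trypticase peptone, haemin and 20% FBS. Parasite load was read by SYBR green I fluorescence in a qPCR instrument and converted against a standard range of known parasite densities.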

Leishmania donovani [6] = test: Antileishmanial against of Leishmania donovani LV9 intramacrophage amastigotes infected in mouse RAW 264.7 cells after 48 hrs by SYBR1 green-based qPCR analysis; type: functional, cell-based; settings: LV9, RAW264.7, 48 h
Trypanosoma brucei = test: Inhibition of Trypanosoma brucei TryR using TS2 as substrate at 40 uM in presence of NADPH by spectrophotometric analysis
Method in brief: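 Recombinant T. brucei TryR was screened with inhibitor at 40 µM in assay buffer containing 5% DMSO, at 40 or 100 µM TS2. Activity was followed as NADPH consumption at 340 nm and reported as percent inhibition against DMSO-matched controls.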

[7] = Mixed-type inhibition of Trypanosoma brucei TryR assessed as enzyme-substrate-inhibitor complex using TS2 as substrate in presence of NADPH by Lineweaver-Burk plot analysis
Method in brief: (§2)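 Recombinant T. brucei TryR activity was followed as NADPH consumption at 340 nm with TS2 concentration varied, at 0, 10 and 40 µM inhibitor. Inhibition type and inhibitor constant were derived from Lineweaver–Burk plots.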

[8] = Selectivity index, ratio of CC50 for mouse RAW 264.7 cells to IC50 for Leishmania donovani LV9 axenic amastigotes; type: functional; method in brief: as §1
[9] = Mixed-type inhibition of Trypanosoma brucei TryR assessed as enzyme-inhibitor complex using TS2 as substrate in presence of NADPH by Lineweaver-Burk plot analysis; method in brief: as §2

IC50 [4]	IC50 (Leishmania donovani [5])	IC50 (Leishmania donovani [6])	inhibition (Trypanosoma brucei)	Ki [7]	Ki [9]	Structure (SMILES)	Ratio CC50/IC50 [1]	CC50 at 72 h [2]	Ratio CC50/IC50 [3]	Ratio CC50/IC50 [8]
25.3 µM	> 100 µM	23.4 µM				Cl.Cl.NCCCCN(CCCN)C(=O)COn1nnc2ccccc21	4	> 100 µM	4	
72 µM	> 100 µM	> 100 µM	80%	16.8 µM	6.7 µM	Cl.Cl.NCCCCNCCCNC(=O)COn1nnc2ccccc21		> 100 µM	1	1.5
13.8 µM	10.9 µM	38.6 µM				Cl.Cl.Cl.NCCCNCCCCNCCCNC(=O)COn1nnc2ccccc21	3	> 100 µM	7	9
> 100 µM	> 100 µM	29.5 µM				Cl.NCCCNC(=O)COn1nnc2ccccc21	3	> 100 µM		
38.7 µM	> 100 µM	> 100 µM				Cl.Cl.NCCCNCCCCNC(=O)COn1nnc2ccccc21		> 100 µM	3	9
> 100 µM	> 100 µM	> 100 µM				CC(C)(C)OC(=O)NCCCCNC(=O)COn1nnc2ccccc21		> 100 µM		
3.5 µM	27 µM	34.7 µM				CC(C)(C)OC(=O)NCCCN(CCCCN(CCCNC(=O)COn1nnc2ccccc21)C(=O)OC(C)(C)C)C(=O)OC(C)(C)C	1	37.4 µM	10	1.4
1.2 µM	60.5 µM	67.8 µM				CC(C)(C)OC(=O)NCCCCN(CCCNC(=O)COn1nnc2ccccc21)C(=O)OC(C)(C)C	1	> 100 µM	85	1.6
28.8 µM	> 100 µM	56.7 µM				CC(C)(C)OC(=O)NCCCNC(=O)COn1nnc2ccccc21	2	> 100 µM	3	
3.2 µM	11.5 µM	3.1 µM				CC(C)(C)OC(=O)NCCCCN(CCCNC(=O)OC(C)(C)C)C(=O)COn1nnc2ccccc21	4	12.5 µM	4	1
0.0021 µM						N=C(N)c1ccc(OCCCCCOc2ccc(C(=N)N)cc2)cc1 [PENTAMIDINE]		> 100 µM		
3.3 µM	8.3 µM	> 100 µM				NCCCCNCCCN [SPERMIDINE]		> 100 µM	29	12
2 µM	> 100 µM	41.4 µM				CC(C)(C)OC(=O)NCCCN(CCCCNC(=O)COn1nnc2ccccc21)C(=O)OC(C)(C)C	2	> 100 µM	50	
> 100 µM	> 100 µM	> 100 µM				O=C(O)COn1nnc2ccccc21		> 100 µM		
9.5 µM	> 100 µM	> 100 µM				Cl.NCCCCNC(=O)COn1nnc2ccccc21		> 100 µM	11	

Structure (SMILES)	IC50 [4]	IC50 (Leishmania donovani [5])	IC50 (Leishmania donovani [6])	inhibition (Trypanosoma brucei)	Ki [7]	Ki [9]	Ratio CC50/IC50 [1]	CC50 at 72 h [2]	Ratio CC50/IC50 [3]	Ratio CC50/IC50 [8]
CCCCCCCCCCCCCCCCOP(=O)([O-])OCC[N+](C)(C)C [MILTEFOSINE]		1.9 µM	1.5 µM					> 100 µM		
